From ChEMBL document CHEMBL3112463, “Synthesis and biological activity of polyalthenol and pentacyclindole analogues” (2014)

How the values were obtained:
Assay type in all cases: functional
WiDr = experiment: Antiproliferative activity against human WiDr cells assessed as growth inhibition after 48 hrs by SRB assay
How it was run: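 WiDr cells seeded at 20,000 cells/well after trypsinization into antibiotic-containing medium (trypan blue viability >97%). Culture at 37 °C, 5% CO₂ with foetal calf serum and 2 mM L-glutamine. Exposure to triplicate compound dilutions from DMSO stocks (0.25% v/v DMSO control) started day 1, lasting 48 h. Fixed with ice-cold 50% TCA, 60 min at 4 °C, then SRB, OD 492 nm background-subtracted.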

T47D = experiment: Antiproliferative activity against human T47D cells assessed as growth inhibition after 48 hrs by SRB assay
How it was run: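 T-47D cells grown at 37 °C, 5% CO₂ in serum- and 2 mM L-glutamine-containing medium. Trypsinized, viability >97% by trypan blue, seeded at 15,000 cells/well. Compounds added day 1 in triplicate dilutions (DMSO vehicle 0.25% v/v as control) for 48 h. Cold 50% TCA fixation 60 min at 4 °C, SRB read at 492 nm with blank correction.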

HeLa = experiment: Antiproliferative activity against human HeLa cells assessed as growth inhibition after 48 hrs by SRB assay
How it was run: (§1)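 Cells maintained at 37 °C, 5% CO₂ in medium with foetal calf serum and 2 mM L-glutamine. Trypsinized into antibiotic medium, >97% viable by trypan blue, plated at 10,000 cells/well. Triplicate dilutions from DMSO stocks (0.25% v/v DMSO control) added on day 1 for 48 h. TCA fixation (50%, 4 °C, 60 min), SRB stain, OD 492 nm corrected for medium-only blank.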

SW1573 = experiment: Antiproliferative activity against human SW1573 cells assessed as growth inhibition after 48 hrs by SRB assay; settings: SW1573, 48 h; how it was run: as §1
[1] = Antiproliferative activity against human HBL100 cells assessed as growth inhibition after 48 hrs by SRB assay; settings: HBL-100, 48 h; how it was run: as §1
A549 = experiment: Antiproliferative activity against human A549 cells assessed as growth inhibition after 48 hrs by SRB assay; settings: A549, 48 h
How it was run: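 Cells kept in medium with foetal calf serum and 2 mM L-glutamine at 37 °C, 5% CO₂. Trypsinized, resuspended in penicillin/streptomycin medium, >97% trypan blue viability, seeded at 10,000 cells/well. Compounds from DMSO stocks (0.25% v/v DMSO control), triplicate dilutions, added day 1 for 48 h. Fixed with cold 50% TCA for 60 min at 4 °C, then SRB staining, OD 492 nm, background corrected.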

Row | Compound | GI50 (WiDr) | GI50 (T47D) | GI50 (HeLa) | GI50 (SW1573) | GI50 [1] | GI50 (A549)
1 | COC(=O)[C@@]1(C)CC[C@@H]2C3=C1CC[C@@H](C)[C@]3(C)C[C@@H]1c3cc(Br)ccc3N[C@H]21 | 55 µM | 31 µM | 25 µM | 45 µM | 34 µM | 40 µM
2 | COC(=O)[C@@]1(C)CCC=C2[C@@H]1CC[C@@H](C)[C@]2(C)Cc1c[nH]c2ccc(C)cc12 | 22 µM | 20 µM | 14 µM | 15 µM | 18 µM | 17 µM
3 | COC(=O)[C@@]1(C)CCC=C2[C@@H]1CC[C@@H](C)[C@]2(C)Cc1c[nH]c2ccc(Br)cc12 | 20 µM | 16 µM | 10 µM | 12 µM | 16 µM | 15 µM
4 | COC(=O)[C@@]1(C)CCC=C2[C@@H]1CC[C@@H](C)[C@]2(C)Cc1c[nH]c2ccc(Cl)cc12 | 20 µM | 17 µM | 11 µM | 11 µM | 17 µM | 16 µM
5 | COC(=O)[C@@]1(C)CCC=C2[C@@H]1CC[C@@H](C)[C@]2(C)Cc1c[nH]c2ccc(C(F)(F)F)cc12 | 18 µM | 15 µM | 11 µM | 14 µM | 15 µM | 15 µM
6 | COC(=O)[C@@]1(C)CCC=C2[C@@H]1CC[C@@H](C)[C@]2(C)Cc1c[nH]c2c(C)cccc12 | 26 µM | 18 µM | 4.9 µM | 7.8 µM | 8 µM | 11 µM
7 | COC(=O)[C@@]1(C)CCC=C2[C@@H]1CC[C@@H](C)[C@]2(C)Cc1c[nH]c2c(Br)cccc12 | 32 µM | 24 µM | 13 µM | 14 µM | 18 µM | 22 µM
8 | COC(=O)[C@@]1(C)CCC=C2[C@@H]1CC[C@@H](C)[C@]2(C)Cc1c[nH]c2c(Cl)cccc12 | 31 µM | 24 µM | 14 µM | 14 µM | 19 µM | 22 µM
9 | COC(=O)[C@@]1(C)CCC=C2[C@@H]1CC[C@@H](C)[C@]2(C)Cc1c(C)[nH]c2ccccc12 | 19 µM | 17 µM | 11 µM | 14 µM | 14 µM | 15 µM
10 | COC(=O)[C@@]1(C)CCC=C2[C@@H]1CC[C@@H](C)[C@]2(C)Cc1c(C)[nH]c2ccc(C)cc12 | 28 µM | 31 µM | 17 µM | 18 µM | 25 µM | 26 µM
11 | COC(=O)[C@@]1(C)CCC=C2[C@@H]1CC[C@@H](C)[C@]2(C)Cc1c(C)[nH]c2ccc(Cl)cc12 | 18 µM | 17 µM | 12 µM | 14 µM | 15 µM | 17 µM
12 | COC(=O)[C@@]1(C)CCC=C2[C@@H]1CC[C@@H](C)[C@]2(C)Cc1c(C)[nH]c2ccc(F)cc12 | 17 µM | 15 µM | 11 µM | 12 µM | 14 µM | 15 µM
13 | COC(=O)[C@@]1(C)CCC=C2[C@@H]1CC[C@@H](C)[C@]2(C)Cc1c(C)[nH]c2ccc(OC)cc12 | 17 µM | 21 µM | 12 µM | 15 µM | 16 µM | 16 µM
14 | COC(=O)[C@@]1(C)CCC=C2[C@@H]1CC[C@@H](C)[C@]2(C)Cc1c(C)[nH]c2ccc(C(F)(F)F)cc12 | 21 µM | 21 µM | 12 µM | 15 µM | 16 µM | 17 µM
15 | COC(=O)[C@@]1(C)CCC=C2[C@@H]1CC[C@@H](C)[C@]2(C)Cc1c(C)[nH]c2c(C)cccc12 | 21 µM | 19 µM | 14 µM | 15 µM | 16 µM | 14 µM
16 | COC(=O)[C@@]1(C)CCC=C2[C@@H]1CC[C@@H](C)[C@]2(C)Cc1c(C)[nH]c2c(Br)cccc12 | 38 µM | 31 µM | 22 µM | 25 µM | 27 µM | 27 µM
17 | COC(=O)[C@@]1(C)CCC=C2[C@@H]1CC[C@@H](C)[C@]2(C)Cc1c(C)[nH]c2c(Cl)cccc12 | 29 µM | 27 µM | 17 µM | 19 µM | 22 µM | 20 µM

Row | Compound | GI50 (WiDr) | GI50 (T47D) | GI50 (HeLa) | GI50 (SW1573) | GI50 [1] | GI50 (A549)
18 | COC(=O)[C@@]1(C)CCC=C2[C@@H]1CC[C@@H](C)[C@]2(C)Cc1c(/C=C/[N+](=O)[O-])[nH]c2ccccc12 | 21 µM | 15 µM | 6.9 µM | 13 µM | 16 µM | 13 µM
19 | COC(=O)[C@@]1(C)CCC=C2[C@@H]1CC[C@@H](C)[C@]2(C)Cc1c(C)n(C(c2ccccc2)c2ccccc2)c2ccc(Cl)cc12 | > 100 µM | > 100 µM | > 100 µM | > 100 µM | > 100 µM | > 100 µM
20 | Cc1c(C[C@]2(C)C3=CCC[C@](C)(C(=O)O)[C@H]3CC[C@H]2C)c2cc(Cl)ccc2n1C(c1ccccc1)c1ccccc1 | 16 µM | 13 µM | 5.5 µM | 13 µM | 13 µM | 9.1 µM
21 | COC(=O)[C@@]1(C)CC[C@@H]2C3=C1CC[C@@H](C)[C@]3(C)C[C@@H]1c3ccccc3N[C@H]21 | 50 µM | 35 µM | 19 µM | 30 µM | 78 µM | 39 µM
22 | COC(=O)[C@@]1(C)CC[C@@H]2C3=C1CC[C@@H](C)[C@]3(C)C[C@@H]1c3cc(C)ccc3N[C@H]21 | 32 µM | 23 µM | 18 µM | 23 µM | 15 µM | 27 µM
23 | COC(=O)[C@@]1(C)CC[C@@H]2C3=C1CC[C@@H](C)[C@]3(C)C[C@@H]1c3cc(Cl)ccc3N[C@H]21 | 48 µM | 28 µM | 23 µM | 38 µM | 28 µM | 35 µM
24 | COC(=O)[C@@]1(C)CC[C@@H]2C3=C1CC[C@@H](C)[C@]3(C)C[C@@H]1c3cc(F)ccc3N[C@H]21 | 32 µM | 27 µM | 20 µM | 27 µM | 18 µM | 25 µM
25 | COC(=O)[C@@]1(C)CC[C@@H]2C3=C1CC[C@@H](C)[C@]3(C)C[C@@H]1c3cc(OC)ccc3N[C@H]21 | 25 µM | 19 µM | 20 µM | 25 µM | 15 µM | 22 µM
26 | COC(=O)[C@@]1(C)CC[C@@H]2C3=C1CC[C@@H](C)[C@]3(C)C[C@@H]1c3cccc(C)c3N[C@H]21 | 43 µM | 29 µM | 22 µM | 31 µM | 32 µM | 30 µM
27 | COC(=O)[C@@]1(C)CC[C@@H]2C3=C1CC[C@@H](C)[C@]3(C)C[C@@H]1c3cccc(Br)c3N[C@H]21 | 54 µM | 37 µM | 22 µM | 44 µM | 40 µM | 42 µM
28 | COC(=O)[C@@]1(C)CC[C@@H]2C3=C1CC[C@@H](C)[C@]3(C)C[C@@H]1c3cccc(Cl)c3N[C@H]21 | 67 µM | 50 µM | 31 µM | 49 µM | 52 µM | 54 µM
29 | COC(=O)[C@@]1(C)CC[C@@H]2C3=C1CC[C@@H](C)[C@]3(C)Cc1c2[nH]c2ccc(C)cc12 | 19 µM | 16 µM | 11 µM | 15 µM | 11 µM | 16 µM
30 | COC(=O)[C@@]1(C)CC[C@@H]2C3=C1CC[C@@H](C)[C@]3(C)Cc1c2[nH]c2ccc(Br)cc12 | 22 µM | 21 µM | 14 µM | 12 µM | 16 µM | 17 µM
31 | COC(=O)[C@@]1(C)CC[C@@H]2C3=C1CC[C@@H](C)[C@]3(C)Cc1c2[nH]c2c(C)cccc12 | 22 µM | 23 µM | 12 µM | 16 µM | 13 µM | 16 µM
32 | COC(=O)[C@@]1(C)CC[C@@H]2C3=C1CC[C@@H](C)[C@]3(C)Cc1c2[nH]c2c(Br)cccc12 | 37 µM | 31 µM | 18 µM | 26 µM | 26 µM | 35 µM
33 | COC(=O)[C@@]1(C)CC[C@@H]2C3=C1CC[C@@H](C)[C@]3(C)Cc1c2[nH]c2c(Cl)cccc12 | 21 µM | 21 µM | 12 µM | 17 µM | 16 µM | 21 µM
